≈ marks a conversion by molar mass, not a printed value.
Key:
MOLT-4 = test: In vitro inhibitory activity against Human T-cell acute lymphoblastic leukemia (MOLT-4) cell line.; assay type: functional, cell-based
In short: (§1)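 Each tumor cell line seeded at 1 × 10⁴/well and incubated with or without compound for 72 h; growth measured by MTT reduction, OD 570 nm, % inhibition relative to untreated control wells. IC50 (μg/mL) is the concentration giving 50% inhibition of cell growth.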

PC-13 = test: In vitro inhibitory activity against Human lung large-cell carcinoma (PC-13) cell line.; assay type: functional, cell-based; in short: as §1
L1210 = test: In vitro cytotoxic activity against Murine leukemia L1210 cells.; assay type: functional, cell-based; conditions: Mus musculus
In short: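 L1210 murine leukemia cells seeded at 1 × 10⁴/well, exposed with or without compound for 72 h; MTT then added and OD 570 nm read. % inhibition = [1 − OD sample/OD control] × 100; IC50 (μg/mL) taken as concentration giving 50% growth inhibition.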

KB = test: In vitro inhibitory activity against Human oral epidermoid carcinoma (KB) cell line.; assay type: functional, cell-based; in short: as §1
HL-60 = test: In vitro inhibitory activity against Human promyelocytic leukemia (HL-60) cell line.; assay type: functional, cell-based; in short: as §1
[1] = test system: Lewis lung carcinoma cell line; test: In vitro inhibitory activity against Mouse Lewis lung carcinoma (3LL) cell line.; assay type: functional, cell-based; in short: as §1
PC-6 = test: In vitro inhibitory activity against Human lung small-cell carcinoma (PC-6) cell line.; assay type: functional, cell-based; in short: as §1
P-36 (Homo sapiens) = test: In vitro inhibitory activity against Human melanoma (P-36) cell line.
T-24 = test: In vitro inhibitory activity against Human bladder transitional-cell carcinoma (T-24) cell line.; assay type: functional, cell-based; in short: as §1
[2] = test system: KATO III stomach cancer cell line; test: In vitro inhibitory activity against Human gastric carcinoma (KATO III) cell line.; assay type: functional, cell-based; in short: as §1
PC10 = test: In vitro inhibitory activity against Human lung squamous cell carcinoma (PC-10) cell line.; assay type: functional, cell-based; in short: as §1
U-937 = test: In vitro inhibitory activity against Human histiocytic lymphoma (U-937) cell line.; assay type: functional, cell-based; in short: as §1
PC-14 = test: In vitro inhibitory activity against Human lung adenocarcinoma (PC-14) cell line.; assay type: functional, cell-based; in short: as §1
B16 = test: In vitro inhibitory activity against Mouse melanoma (B16) cell line.; assay type: functional, cell-based; in short: as §1
CCRF-CEM = test: In vitro inhibitory activity against Human T-cell acute lymphoblastoid leukemia (CCRF CEM) cell line.; assay type: functional, cell-based; in short: as §1
SW480 = test: In vitro inhibitory activity against Human colon adenocarcinoma (SW-480) cell line.; assay type: functional, cell-based; in short: as §1
TE-2 = test: In vitro inhibitory activity against Human esophagus adenocarcinoma (TE-2) cell line.; assay type: functional, cell-based; in short: as §1

For `C=C1C(n2ccc(N)nc2=O)O[C@H](CO)[C@@H]1O` (stereo partly drawn), the IC50 (MOLT-4) was 0.041 µg/mL (≈ 0.171 µM), the IC50 (PC-13) was 1 µg/mL (≈ 4.18 µM) and the IC50 (L1210) was 0.37 µg/mL (≈ 1.55 µM). For the same compound, the IC50 (KB) was 1.4 µg/mL (≈ 5.85 µM), the IC50 (HL-60) was 0.04 µg/mL (≈ 0.167 µM) and the IC50 [1] was 16 µg/mL (≈ 66.9 µM). The IC50 (PC-6) was 39 µg/mL (≈ 163 µM), the IC50 (P-36 (Homo sapiens)) was 0.36 µg/mL (≈ 1.5 µM) and the IC50 (T-24) was 1.1 µg/mL (≈ 4.6 µM). For the same compound, the IC50 [2] was 8.3 µg/mL (≈ 34.7 µM), the IC50 (PC10) was > 100 µg/mL and the IC50 (U-937) was 0.44 µg/mL (≈ 1.84 µM). The IC50 (PC-14) was > 100 µg/mL, the IC50 (B16) was 3 µg/mL (≈ 12.5 µM) and the IC50 (CCRF-CEM) was 0.067 µg/mL (≈ 0.28 µM).
`C=C1C(n2cc(CC)c(=O)[nH]c2=O)O[C@H](CO)[C@@H]1O` (stereo partly drawn) was tested, and the IC50 (L1210) was > 100 µg/mL.
In the case of `C=C1C(n2cc(Cl)c(N)nc2=O)O[C@H](CO)[C@@H]1O` (stereo partly drawn), the IC50 (L1210) is reported as > 100 µg/mL.
In the case of `C#Cc1cn(C2O[C@H](CO)[C@H](O)C2=C)c(=O)[nH]c1=O` (stereo partly drawn), the IC50 (L1210) is reported as > 100 µg/mL.
With `C=C1C(n2cc(C)c(=O)[nH]c2=O)O[C@H](CO)[C@@H]1O` (stereo partly drawn) the IC50 (L1210) was 50 µg/mL (≈ 197 µM).
In the case of `C=C1C(n2cc(F)c(=O)[nH]c2=O)O[C@H](CO)[C@@H]1O` (stereo partly drawn), the IC50 (L1210) is reported as > 100 µg/mL.
`C=C1[C@H](n2ccc(=O)[nH]c2=O)O[C@H](CO)[C@H]1O` was tested, and the IC50 (L1210) was > 100 µg/mL.
For `C=C1C(n2cc(I)c(N)nc2=O)O[C@H](CO)[C@@H]1O` (stereo partly drawn), the IC50 (L1210) was > 100 µg/mL.
With `C=C1C(n2cc(Br)c(=O)[nH]c2=O)O[C@H](CO)[C@@H]1O` (stereo partly drawn) the IC50 (L1210) was > 100 µg/mL.
For `C=C1C(n2cc(Br)c(N)nc2=O)O[C@H](CO)[C@@H]1O` (stereo partly drawn), the IC50 (L1210) was > 100 µg/mL.
For `C=C1C(n2cc(CC)c(N)nc2=O)O[C@H](CO)[C@@H]1O` (stereo partly drawn), the IC50 (L1210) was > 100 µg/mL.
In the case of `C=C1C(n2cc(I)c(=O)[nH]c2=O)O[C@H](CO)[C@@H]1O` (stereo partly drawn), the IC50 (L1210) is reported as > 100 µg/mL.
In the case of `C=C1C(n2cc(F)c(N)nc2=O)O[C@H](CO)[C@@H]1O` (stereo partly drawn), the IC50 (MOLT-4) is reported as 0.03 µg/mL (≈ 0.117 µM), the IC50 (PC-13) is reported as 1.4 µg/mL (≈ 5.44 µM) and the IC50 (SW480) is reported as 4.4 µg/mL (≈ 17.1 µM). It also gave an IC50 (L1210) of 0.33 µg/mL (≈ 1.28 µM), an IC50 (KB) of 1.4 µg/mL (≈ 5.44 µM) and an IC50 (HL-60) of 0.053 µg/mL (≈ 0.206 µM). The IC50 (TE-2) was 1.8 µg/mL (≈ 7 µM), the IC50 [1] was 22 µg/mL (≈ 85.5 µM) and the IC50 (PC-6) was 16 µg/mL (≈ 62.2 µM). For the same compound, the IC50 (P-36 (Homo sapiens)) was 0.25 µg/mL (≈ 0.972 µM), the IC50 (T-24) was 0.94 µg/mL (≈ 3.65 µM) and the IC50 [2] was 8.3 µg/mL (≈ 32.3 µM). The IC50 (PC10) was > 100 µg/mL, the IC50 (U-937) was 0.4 µg/mL (≈ 1.56 µM) and the IC50 (PC-14) was > 100 µg/mL. For the same compound, the IC50 (B16) was 9.2 µg/mL (≈ 35.8 µM) and the IC50 (CCRF-CEM) was 0.1 µg/mL (≈ 0.389 µM).
With `C=C1C(n2cc(Cl)c(=O)[nH]c2=O)O[C@H](CO)[C@@H]1O` (stereo partly drawn) the IC50 (L1210) was > 100 µg/mL.
For `C=C1C(n2cc(C)c(N)nc2=O)O[C@H](CO)[C@@H]1O` (stereo partly drawn), the IC50 (MOLT-4) was > 100 µg/mL, the IC50 (PC-13) was > 100 µg/mL and the IC50 (SW480) was > 100 µg/mL. The IC50 (L1210) was 58 µg/mL (≈ 229 µM), the IC50 (KB) was > 100 µg/mL and the IC50 (HL-60) was 3 µg/mL (≈ 11.8 µM). For the same compound, the IC50 (TE-2) was > 100 µg/mL, the IC50 [1] was > 100 µg/mL and the IC50 (PC-6) was > 100 µg/mL. For the same compound, the IC50 (P-36 (Homo sapiens)) was > 100 µg/mL, the IC50 (T-24) was > 100 µg/mL and the IC50 [2] was > 100 µg/mL. For the same compound, the IC50 (PC10) was > 100 µg/mL, the IC50 (U-937) was > 10 µg/mL and the IC50 (PC-14) was > 100 µg/mL. For the same compound, the IC50 (B16) was > 100 µg/mL and the IC50 (CCRF-CEM) was > 1 µg/mL.
`Nc1ccn([C@@H]2O[C@H](CO)[C@@H](O)[C@@H]2O)c(=O)n1` [CYTARABINE] was tested, and the IC50 (PC-13) was > 100 µg/mL, the IC50 (SW480) was > 100 µg/mL and the IC50 (KB) was 30.5 µg/mL (≈ 125 µM). For the same compound, the IC50 (HL-60) was > 0.1 µg/mL, the IC50 (TE-2) was > 100 µg/mL and the IC50 (PC-6) was 50 µg/mL (≈ 206 µM). For the same compound, the IC50 (P-36 (Homo sapiens)) was 11.1 µg/mL (≈ 45.6 µM), the IC50 (T-24) was 0.5 µg/mL (≈ 2.06 µM) and the IC50 [2] was > 100 µg/mL. The IC50 (PC10) was > 100 µg/mL, the IC50 (U-937) was 0.46 µg/mL (≈ 1.89 µM) and the IC50 (PC-14) was > 100 µg/mL. It also gave an IC50 (B16) of 0.24 µg/mL (≈ 0.987 µM) and an IC50 (CCRF-CEM) of 0.32 µg/mL (≈ 1.32 µM).
`O=c1[nH]cc(F)c(=O)[nH]1` [FLUOROURACIL] showed an IC50 (KB) of 12.1 µg/mL (≈ 93 µM), an IC50 (HL-60) of 1.3 µg/mL (≈ 9.99 µM) and an IC50 (P-36 (Homo sapiens)) of 10.7 µg/mL (≈ 82.3 µM). For the same compound, the IC50 [2] was 3.7 µg/mL (≈ 28.4 µM), the IC50 (PC10) was > 100 µg/mL and the IC50 (U-937) was 3.5 µg/mL (≈ 26.9 µM). The IC50 (PC-14) was 10 µg/mL (≈ 76.9 µM) and the IC50 (B16) was 2.6 µg/mL (≈ 20 µM).

Reference: ChEMBL document CHEMBL1125609, “Nucleosides and nucleotides. 97. Synthesis of new broad spectrum antineoplastic nucleosides, 2'-deoxy-2'-methylidenecytidine (DMDC) and its derivatives” (J Med Chem, 1991)
